In experiment [1] the test system is MCF7. The experiment in a line: Cytotoxicity against human MCF7 cells assessed as reduction in cell viability incubated for 72 hrs by MTT assay. The format is functional, cell-based. The method in brief: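 Cells grown in MEM with 10% FBS; about 4×10^3 cells per well, pre-incubated 24 h at 37 °C in 5% CO2, then exposed to compound for 72 h. Seven concentrations, threefold serial dilution from 100 ug/mL initial. MTT at 5 µg/mL terminal concentration for 4 h; formazan dissolved in DMSO, absorbance read at 492 nm against 630 nm reference. IC50 is the average of two determinations.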
In general terms: Tetrazolium assays rely on reduction of a dye to a coloured formazan, in cell work by metabolically active cells.

Experiment [2] concerns the target Hepatocyte growth factor receptor (Homo sapiens, UniProt P08581). The experiment in a line: Inhibition of c-MET (unknown origin) incubated for 10 mins using FAM-labeled peptide and ATP by mobility shift assay. An outline of the steps: (§1)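 Mobility shift assay in 384-well plates. Kinase buffer: 50 mM HEPES pH 7.5, 10 mM MgCl2, 0.0015% Brij-35, 2 mM DTT. Compound, diluted from a 500 μM DMSO stock, preincubated with enzyme 10 min at room temperature. FAM-labelled peptide and ATP then added and the reaction run at 28 °C. Stopped with EDTA-containing buffer and read on Caliper. Inhibition = (max−conversion)/(max−min)×100, with DMSO wells as max and enzyme-free wells as min.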

Experiment [3] has as its target Epidermal growth factor receptor (Homo sapiens, UniProt P00533). Briefly: Inhibition of EGFR (unknown origin) incubated for 10 mins using FAM-labeled peptide and ATP by mobility shift assay.
Experiment [4] concerns the target T1, Receptor-type tyrosine-protein kinase FLT3 (Homo sapiens, UniProt P36888).
T1 sequence (P36888 whole entry): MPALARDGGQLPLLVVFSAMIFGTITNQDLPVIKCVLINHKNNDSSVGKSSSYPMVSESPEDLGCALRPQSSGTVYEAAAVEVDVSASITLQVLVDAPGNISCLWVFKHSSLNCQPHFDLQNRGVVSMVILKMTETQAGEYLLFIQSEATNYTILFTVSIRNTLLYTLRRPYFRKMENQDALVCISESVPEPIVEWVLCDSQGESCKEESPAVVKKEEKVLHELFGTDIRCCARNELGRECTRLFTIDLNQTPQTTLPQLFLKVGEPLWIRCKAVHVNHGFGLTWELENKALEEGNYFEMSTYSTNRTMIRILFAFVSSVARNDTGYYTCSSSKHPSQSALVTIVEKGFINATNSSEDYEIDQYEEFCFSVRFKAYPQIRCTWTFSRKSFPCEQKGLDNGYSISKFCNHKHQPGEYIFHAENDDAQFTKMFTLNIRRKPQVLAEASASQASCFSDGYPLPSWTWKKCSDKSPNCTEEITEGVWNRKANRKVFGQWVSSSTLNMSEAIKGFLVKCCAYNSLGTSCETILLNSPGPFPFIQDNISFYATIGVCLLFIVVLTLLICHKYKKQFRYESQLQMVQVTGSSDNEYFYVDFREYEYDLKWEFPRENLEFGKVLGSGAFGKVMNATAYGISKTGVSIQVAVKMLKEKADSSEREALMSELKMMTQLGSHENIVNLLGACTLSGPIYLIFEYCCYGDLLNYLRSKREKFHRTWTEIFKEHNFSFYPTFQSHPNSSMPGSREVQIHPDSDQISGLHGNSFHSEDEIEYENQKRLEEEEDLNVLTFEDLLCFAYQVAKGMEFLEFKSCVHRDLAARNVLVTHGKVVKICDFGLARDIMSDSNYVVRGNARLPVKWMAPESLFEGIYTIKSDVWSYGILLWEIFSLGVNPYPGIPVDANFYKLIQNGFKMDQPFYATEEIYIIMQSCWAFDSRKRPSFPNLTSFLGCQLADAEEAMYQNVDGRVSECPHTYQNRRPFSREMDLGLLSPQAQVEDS
The experiment in a line: Inhibition of FLT3 (unknown origin) incubated for 10 mins using FAM-labeled peptide and ATP by mobility shift assay. An outline of the steps: as §1

In experiment [5] the test system is A549. Briefly: Induction of morphological changes in human A549 cells assessed as induction of nucleus bright green staining at 1.85 uM incubated for 12 hrs by acridine orange dye based inverted microscopy and fluorescence microscopy. The format is functional, cell-based. An outline of the steps:
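Untreated control included. A549 cells exposed 12 h at 1.85 μM, then single-stained with acridine orange. Nuclei and morphology examined by inverted and fluorescence microscopy.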

Experiment [6] relates to A549. Briefly: Induction of apoptosis in human A549 cells assessed as early apoptotic cell level at 3 uM incubated for 48 hrs by Annexin VFITC and propidium iodide staining based flow cytometry (reference value: 0.64%). The format is functional. The method in brief: (§2)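 A549 cells seeded in RPMI 1640 and treated 48 h at 3, 6 or 12 µM. Cells then stained with Annexin V-FITC plus propidium iodide, 30 min at 4 °C in the dark, and analysed on a FACS Calibur flow cytometer.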
In general terms: Flow cytometry measures light scatter and fluorescence of single cells or particles in a stream.

Experiment [7] concerns A549. Briefly: Induction of apoptosis in human A549 cells assessed as necrotic cell level at 3 uM incubated for 48 hrs by Annexin VFITC and propidium iodide staining based flow cytometry (reference value: 2.69%). The format is functional. An outline of the steps: as §2
Experiment [8] deals with A549. The experiment in a line: Induction of apoptosis in human A549 cells assessed as viable cell level at 6 uM incubated for 48 hrs by Annexin VFITC and propidium iodide staining based flow cytometry (reference value: 93.27%). The format is functional. An outline of the steps: as §2

Structures are written as SMILES. pIC50: −log10 of the molar value. Active and inactive are the calls of the source. The rule behind the calls is not given here.

As usually defined, the pIC50 is the IC50 on a negative log10 scale, so that one unit is a factor of ten.

Chain of Hepatocyte growth factor receptor (P08581 whole entry): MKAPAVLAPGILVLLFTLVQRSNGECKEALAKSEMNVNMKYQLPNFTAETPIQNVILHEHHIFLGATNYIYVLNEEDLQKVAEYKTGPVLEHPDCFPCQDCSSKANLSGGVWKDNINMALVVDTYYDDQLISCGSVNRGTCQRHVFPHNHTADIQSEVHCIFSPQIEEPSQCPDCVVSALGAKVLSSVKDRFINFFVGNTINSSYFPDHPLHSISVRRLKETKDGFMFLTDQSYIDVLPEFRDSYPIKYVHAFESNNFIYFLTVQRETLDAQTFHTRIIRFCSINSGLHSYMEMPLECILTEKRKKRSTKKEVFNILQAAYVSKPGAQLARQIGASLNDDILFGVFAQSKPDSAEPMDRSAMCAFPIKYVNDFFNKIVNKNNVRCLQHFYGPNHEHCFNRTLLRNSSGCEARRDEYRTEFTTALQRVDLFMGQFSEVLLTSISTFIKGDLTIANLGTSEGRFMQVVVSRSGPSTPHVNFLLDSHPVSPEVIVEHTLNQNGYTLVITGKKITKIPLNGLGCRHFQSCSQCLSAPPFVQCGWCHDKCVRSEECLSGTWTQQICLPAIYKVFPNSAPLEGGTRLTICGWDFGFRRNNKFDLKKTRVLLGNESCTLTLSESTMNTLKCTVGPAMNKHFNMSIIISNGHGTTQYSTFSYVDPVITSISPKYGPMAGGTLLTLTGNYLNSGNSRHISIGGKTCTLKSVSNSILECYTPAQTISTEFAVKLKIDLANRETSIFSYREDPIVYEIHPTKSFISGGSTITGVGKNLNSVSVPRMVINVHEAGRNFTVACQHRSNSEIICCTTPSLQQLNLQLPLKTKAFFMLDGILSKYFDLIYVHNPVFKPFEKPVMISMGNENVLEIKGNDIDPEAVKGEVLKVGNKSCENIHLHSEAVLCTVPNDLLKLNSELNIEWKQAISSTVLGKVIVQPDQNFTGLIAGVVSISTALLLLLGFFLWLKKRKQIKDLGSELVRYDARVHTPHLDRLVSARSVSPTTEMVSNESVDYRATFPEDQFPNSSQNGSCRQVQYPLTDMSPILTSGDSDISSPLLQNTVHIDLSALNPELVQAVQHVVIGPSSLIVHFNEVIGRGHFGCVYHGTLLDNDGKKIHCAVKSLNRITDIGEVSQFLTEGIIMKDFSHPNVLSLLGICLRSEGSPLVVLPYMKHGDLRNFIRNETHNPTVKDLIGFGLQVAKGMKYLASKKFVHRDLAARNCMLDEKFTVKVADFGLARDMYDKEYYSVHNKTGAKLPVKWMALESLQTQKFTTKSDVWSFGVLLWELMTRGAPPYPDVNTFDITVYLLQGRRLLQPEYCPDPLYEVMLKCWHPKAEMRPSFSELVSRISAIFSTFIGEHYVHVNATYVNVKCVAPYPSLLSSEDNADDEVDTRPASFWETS
Chain of Epidermal growth factor receptor (P00533 whole entry): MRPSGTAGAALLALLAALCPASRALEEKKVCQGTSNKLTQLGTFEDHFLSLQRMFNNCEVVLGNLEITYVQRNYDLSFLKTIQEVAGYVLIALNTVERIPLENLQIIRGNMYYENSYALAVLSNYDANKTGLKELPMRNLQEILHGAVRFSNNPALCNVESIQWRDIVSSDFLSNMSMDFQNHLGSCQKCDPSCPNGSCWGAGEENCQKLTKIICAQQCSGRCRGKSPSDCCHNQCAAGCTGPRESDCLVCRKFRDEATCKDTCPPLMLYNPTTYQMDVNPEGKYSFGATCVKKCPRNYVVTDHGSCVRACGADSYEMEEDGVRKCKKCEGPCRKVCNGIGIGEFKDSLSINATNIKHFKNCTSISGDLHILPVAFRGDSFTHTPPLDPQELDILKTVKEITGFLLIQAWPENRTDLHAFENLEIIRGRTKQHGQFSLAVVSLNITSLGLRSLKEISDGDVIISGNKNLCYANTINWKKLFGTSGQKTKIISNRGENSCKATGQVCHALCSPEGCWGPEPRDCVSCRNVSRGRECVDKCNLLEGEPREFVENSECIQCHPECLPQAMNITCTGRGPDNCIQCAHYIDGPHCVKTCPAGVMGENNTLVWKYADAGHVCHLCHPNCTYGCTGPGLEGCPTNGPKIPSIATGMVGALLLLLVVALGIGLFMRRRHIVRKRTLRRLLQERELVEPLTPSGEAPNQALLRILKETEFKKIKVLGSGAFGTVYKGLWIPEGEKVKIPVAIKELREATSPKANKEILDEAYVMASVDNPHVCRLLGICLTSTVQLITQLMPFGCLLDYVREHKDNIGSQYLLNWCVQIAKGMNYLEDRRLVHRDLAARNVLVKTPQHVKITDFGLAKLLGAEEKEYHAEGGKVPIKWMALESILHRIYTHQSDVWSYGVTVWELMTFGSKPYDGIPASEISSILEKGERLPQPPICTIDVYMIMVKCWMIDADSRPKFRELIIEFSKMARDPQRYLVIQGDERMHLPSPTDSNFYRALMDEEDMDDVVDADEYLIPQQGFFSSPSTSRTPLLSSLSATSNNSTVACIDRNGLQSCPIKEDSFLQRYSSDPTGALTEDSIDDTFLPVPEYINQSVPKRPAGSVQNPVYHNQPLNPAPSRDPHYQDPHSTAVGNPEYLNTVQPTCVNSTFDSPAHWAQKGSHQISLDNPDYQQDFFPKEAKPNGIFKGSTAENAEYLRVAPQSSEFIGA

Regarding `CNC(=O)c1cc(Oc2ccc(C3=NNC(c4cccc(Br)c4)C3)cc2)ccn1` (centres undefined), the Activity result in experiment [1] was “Dose-dependent effect”; in experiment [6], 2.2%; in experiment [7], 4.49%; in experiment [8] it was 81.93%. Further, the pIC50 in experiment [1] (MCF7, 72 h) is 5.71; in experiment [2] it was 6.27; in experiment [3] it was under 5.00; in experiment [4], 5.28. In addition, the result in experiment [5] was Active.
